Measured values taken from ChEMBL document CHEMBL4190190, “Furan and Lactam Jadomycin Biosynthetic Congeners Isolated from Streptomyces venezuelae ISP5230 Cultured with Nε-Trifluoroacetyl-l-lysine” (J Nat Prod, 2017).
≈ marks a conversion by molar mass, not a printed value. Calls of active or inactive are those of the source. The calls are words filed in the database; no cut-off is given here.

Columns and labels:
Pseudomonas aeruginosa = test: Antibacterial activity against Pseudomonas aeruginosa ATCC 14210 after 22 hrs by CLSI microbroth assay; format: functional, organism-based
Staphylococcus aureus = test: Antibacterial activity against methicillin-resistant Staphylococcus aureus ATCC 33591 after 22 hrs by CLSI microbroth assay; format: functional; details: ATCC 33591, 22 h
Procedure, shortened: (§1)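 Run within a six-organism panel: MRSA, Staphylococcus warneri and vancomycin-resistant E. faecium (Gram-positive), Proteus vulgaris and Pseudomonas aeruginosa (Gram-negative), and the yeast Candida albicans. Read-out was the minimum inhibitory concentration, reported in μg mL−1.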

Staphylococcus warneri = test: Antibacterial activity against Staphylococcus warneri ATCC 17917 after 22 hrs by CLSI microbroth assay; format: functional; details: ATCC 17917, 22 h
Enterococcus faecium = test: Antibacterial activity against vancomycin-resistant Enterococcus faecium EF379 after 22 hrs by CLSI microbroth assay; format: functional; details: EF379, 22 h; procedure, shortened: as §1
Proteus vulgaris = test: Antibacterial activity against Proteus vulgaris ATCC 12454 after 22 hrs by CLSI microbroth assay; format: functional, organism-based
BJ = test: Cytotoxicity against human BJ cells after 24 hrs by alamar blue assay; format: cell-based
Vero = test: Cytotoxicity against African green monkey Vero cells after 24 hrs by alamar blue assay; format: cell-based; details: chlorocebus sabaeus

With Cc1cc(O)c2c(c1)C1OC(=O)[C@H](CCCCNC(=O)C(F)(F)F)N1C1=C2C(=O)c2cccc(O[C@H]3C[C@@H](O)[C@@H](O)[C@H](C)O3)c2C1=O (some centres undefined) the Activity (Pseudomonas aeruginosa) was “inactive”, the MIC (Staphylococcus aureus) was 3 µg/mL (≈ 4.54 µM) and the MIC (Staphylococcus warneri) was 3 µg/mL (≈ 4.54 µM). The MIC (Enterococcus faecium) was 13 µg/mL (≈ 19.7 µM), the Activity (Proteus vulgaris) was “inactive” and the MIC90 (BJ) was > 128 µg/mL. For the same compound, the MIC90 (Vero) was > 128 µg/mL.
With Cc1cc(O)c2c3c(n([C@@H](CCCCNC(=O)C(F)(F)F)C(=O)O)c(=O)c2c1)C(=O)c1c(O[C@H]2C[C@@H](O)[C@@H](O)[C@H](C)O2)cccc1C3=O the Activity (Pseudomonas aeruginosa) was “inactive”, the MIC (Staphylococcus aureus) was ≥ 100 µg/mL and the MIC (Staphylococcus warneri) was ≥ 100 µg/mL. For the same compound, the MIC (Enterococcus faecium) was ≥ 100 µg/mL, the Activity (Proteus vulgaris) was “inactive” and the MIC90 (BJ) was > 128 µg/mL. The MIC90 (Vero) was > 128 µg/mL.
